pIC50: −log10 of the molar value. Values after ≈ are worked out from the molar mass of the structure shown.
Key:
[1] = Partition coefficient, log Kp of the compound in micelle-HEPES buffer at pH 7.4; assay type: physicochemical
HL-60 = experiment: Cytotoxicity against human HL60 cells after 48 hrs by SRB assay; assay type: functional; conditions: HL-60, 48 h
Outline: (§1)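 Cells kept in RPMI-1640 with 5% heat-inactivated FBS at 37 °C and 5% CO2, used in exponential growth at >90% viability (Trypan blue). Seeded per well: MCF-7 and NCI-H460 5 × 10³, A375-C5 7.5 × 10³, HL-60 1 × 10⁴. After 24 h, serial dilutions (0–150, where possible) were given for 48 h; DMSO ≤0.25%. Plates were TCA-fixed (10% adherent, 16.7% HL-60), SRB-stained and read at 510 nm. GI50 taken from curves; mean ± SE, ≥3 experiments; doxorubicin as positive control.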

[2] = Cytotoxicity against human A375-C5 cells after 48 hrs by SRB assay; assay type: functional; conditions: A375-C5, 48 h; outline: as §1
NCI-H460 = experiment: Cytotoxicity against human NCI-H460 cells after 48 hrs by SRB assay; assay type: functional; conditions: NCI-H460, 48 h; outline: as §1
[3] = Partition coefficient, log Kp of the compound in liposome-HEPES buffer at pH 7.4; assay type: physicochemical; conditions: artificial membrane
MCF7 = experiment: Cytotoxicity against human MCF7 cells after 48 hrs by SRB assay; assay type: functional; conditions: MCF7, 48 h; outline: as §1
[4] = Cytotoxicity against Drosophila melanogaster S2 cells; assay type: functional, cell-based
KB = experiment: Cytotoxicity against human KB cells; assay type: functional, cell-based
L1210 = experiment: Cytotoxicity against mouse L1210 cells; assay type: functional, cell-based
SMMC-7721 = experiment: Cytotoxicity against human SMMC7721 cells; assay type: functional, cell-based
HCT-116 = experiment: Cytotoxicity against human HCT116 cells; assay type: functional, cell-based
SGC-7901 = experiment: Cytotoxicity against human SGC7901 cells; assay type: functional, cell-based
NCI-H187 = experiment: Cytotoxicity against human NCI-H187 cells; assay type: functional, cell-based
[5] = Cytotoxicity against human BC1 cells; assay type: functional, cell-based

Row | Compound | log Kp [1] | log Kp [3] | GI50 (HL-60) [µM] | GI50 [2] [µM] | GI50 (NCI-H460) [µM] | GI50 (MCF7) [µM] | further results
1 | CC1(C)CCc2c(cc3oc4ccccc4c(=O)c3c2O)O1 | 4.32 |  |  |  |  |  | 
2 | COc1cccc2c1C(=O)c1c(O)c3c(c(O)c1C2=O)C[C@@](O)(C(=O)CO)C[C@@H]3O[C@H]1C[C@H](N)[C@H](O)[C@H](C)O1 [DOXORUBICIN] |  |  | 0.028 |  |  |  | 
3 | CC1(C)CCc2cc(O)c3c(=O)c4ccccc4oc3c2O1 | 4.28 |  | > 50 | > 50 | > 50 | > 50 | 
4 | CC1(C)CCc2cc3oc4cc(O)cc(O)c4c(=O)c3c(O)c2O1 |  |  |  |  |  |  | IC50 [4]: 6.3 µg/mL (≈ 19.2 µM)
5 | COc1c(O)cc2c(=O)c3c(O)c4c(cc3oc2c1CC=C(C)C)OC(C)(C)C=C4 [MANGLEXANTHONE] |  |  |  |  |  |  | pIC50 (KB): 5.72
6 | COc1c2c(cc3oc4ccccc4c(=O)c13)CCC(C)(C)O2 | 3.58 | 3.09 | 37.6 | > 150 | > 150 |  | 
7 | CC1(C)CCc2cc3oc4ccccc4c(=O)c3c(O)c2O1 | 3.88 | 3.96 | 26.1 | > 150 | > 150 | > 150 | 
8 | COc1ccc2c(=O)c3c(OC)c4c(c(OC)c3oc2c1OC)OC(C)(C)C=C4 |  |  |  |  |  |  | IC50 (L1210): 4.23 µg/mL (≈ 10.6 µM)
9 | CC(C)=CCc1c2c(c3oc4cc(O)c(O)cc4c(=O)c3c1O)C=CC(C)(C)O2 [CUDRATRICUXANTHONE] |  |  |  |  |  |  | pIC50 (SMMC-7721): 5.39; pIC50 (HCT-116): 5.39; pIC50 (SGC-7901): 5.39
10 | COc1cc(OC)c2c(=O)c3c(O)c4c(c(OC)c3oc2c1OC)OC(C)(C)C=C4 |  |  |  |  |  |  | IC50 (L1210): 3.51 µg/mL (≈ 8.47 µM)
11 | CC(C)=CCc1c(O)cc2oc3cc(O)c4c(c3c(=O)c2c1O)CCC(C)(C)O4 |  |  |  |  |  |  | IC50 (NCI-H187): 3.9 µg/mL (≈ 9.84 µM); IC50 [5]: 3.9 µg/mL (≈ 9.84 µM); IC50 (KB): 3.9 µg/mL
12 | CC1(C)CCc2c(cc(O)c3c(=O)c4ccccc4oc23)O1 | 4.27 |  |  |  |  |  | 

Second part, led by results:

Row | log Kp [1] | log Kp [3] | Compound | GI50 (HL-60) [µM] | GI50 [2] [µM] | GI50 (NCI-H460) [µM] | GI50 (MCF7) [µM] | further results
13 | 3.76 | 3.54 | COc1c2c(cc3oc4ccccc4c(=O)c13)C=CC(C)(C)O2 | 9.6 | 47.4 | 42.9 |  | 
14 | 4.15 | 4.17 | CC1(C)C=Cc2cc3oc4ccccc4c(=O)c3c(O)c2O1 | 38.9 | 29.6 | 31.7 | 39.6 | 
15 | 3.88 | 3.92 | COc1c2c(cc3c(=O)c4ccccc4oc13)OC(C)(C)CC2 | 31.8 | 42.5 | 47.3 | 45.1 | 
16 | 3.46 | 3.08 | COc1cc2c(c3oc4ccccc4c(=O)c13)OC(C)(C)CC2 | 30.9 | > 100 |  | > 100 | 
17 | 3.83 | 3.88 | COc1c2c(cc3c(=O)c4ccccc4oc13)C=CC(C)(C)O2 |  | > 150 | > 150 | > 150 | 
18 | 3.5 | 3.42 | CC1(C)C=Cc2ccc3c(=O)c4ccccc4oc3c2O1 | 3.2 | 6.2 | 32.9 | 13.3 | 
19 | 3.33 | 3.32 | COc1cc2c(c3oc4ccccc4c(=O)c13)OC(C)(C)C=C2 | 9.6 | 69.5 |  |  | 
20 | 4.02 |  | CC1(C)C=Cc2c(cc(O)c3c(=O)c4ccccc4oc23)O1 |  |  | > 150 | > 150 | 
21 | 3.29 | 3.06 | CC1(C)C=Cc2c(cc3c(=O)c4ccccc4oc3c2O)O1 | > 70 | > 150 | > 150 | 108 | 
22 | 4.06 |  | CC1(C)C=Cc2c(cc3oc4ccccc4c(=O)c3c2O)O1 |  |  | > 150 | > 150 | 
23 | 4.08 |  | CC1(C)C=Cc2cc(O)c3c(=O)c4ccccc4oc3c2O1 | 6.4 | > 100 |  |  | 
24 | 4.07 | 3.94 | COc1c2c(cc3c(=O)c4ccccc4oc13)OC(C)(C)C=C2 | 11.8 |  |  |  | 
25 | 4.1 | 4.14 | CC1(C)C=Cc2c(ccc3oc4ccccc4c(=O)c23)O1 | 36.7 | 37.9 | 44.5 | 50.9 | 

From ChEMBL document CHEMBL2434894, “Pyranoxanthones: Synthesis, growth inhibitory activity on human tumor cell lines and determination of their lipophilicity in two membrane models” (Eur J Med Chem, 2013)
